Series [1] in a line: In-vivo inhibition of 11beta-HSD1 activity in C57BL/6 mouse epididymal fat assessed as reduction in cortisone to-cortisol conversion at 10 mg/kg, po measured after 6 hrs by ELISA. Type of series: functional. To be noted: C57BL/6, Epididymal fat pad. The method in brief: (§1)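 Male C57BL/6 mice dosed orally once at 3, 10 or 30 mg/kg in sterile water containing 0.5% methylcellulose and 1% Tween80, then sacrificed at 2 or 6 h. Liver and epididymal fat pads incubated ex vivo in culture medium containing cortisone. Cortisol formed was measured by ELISA and reported as % inhibition versus vehicle.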

A short description of series [2]: In-vivo inhibition of 11beta-HSD1 activity in C57BL/6 mouse liver assessed as reduction in cortisone to-cortisol conversion at 30 mg/kg, po measured after 2 hrs by ELISA. To be noted: C57BL/6, Liver. Type of series: functional. The method in brief:
as §1
(In general: ELISA stands for enzyme-linked immunosorbent assay.)

A short description of series [3]: Ratio of unbound drug level in mouse plasma at 10 mg/kg, po measured after 2 hrs post dose to IC50 for mouse 11beta-HSD1. Type of series: ADME, organism-based. To be noted: in vivo.
Series [4] in a line: In-vivo inhibition of 11beta-HSD1 activity in C57BL/6 mouse liver assessed as reduction in cortisone to-cortisol conversion at 10 mg/kg, po measured after 2 hrs by ELISA. Type of series: functional. To be noted: C57BL/6, Liver.
Series [5] has as its target Cytochrome P450 3A4 (Homo sapiens, UniProt P08684). The series is described as follows: Inhibition of CYP3A4 in pooled human liver microsomes using midazolam as substrate in presence of NADPH incubated for 10 mins by LC-MS/MS analysis. A general note: Liver microsomes are a subcellular fraction often used to study metabolism.
Series [6] addresses T1, Glucocorticoid receptor (Homo sapiens, UniProt P04150).
T1 sequence (P04150 whole entry): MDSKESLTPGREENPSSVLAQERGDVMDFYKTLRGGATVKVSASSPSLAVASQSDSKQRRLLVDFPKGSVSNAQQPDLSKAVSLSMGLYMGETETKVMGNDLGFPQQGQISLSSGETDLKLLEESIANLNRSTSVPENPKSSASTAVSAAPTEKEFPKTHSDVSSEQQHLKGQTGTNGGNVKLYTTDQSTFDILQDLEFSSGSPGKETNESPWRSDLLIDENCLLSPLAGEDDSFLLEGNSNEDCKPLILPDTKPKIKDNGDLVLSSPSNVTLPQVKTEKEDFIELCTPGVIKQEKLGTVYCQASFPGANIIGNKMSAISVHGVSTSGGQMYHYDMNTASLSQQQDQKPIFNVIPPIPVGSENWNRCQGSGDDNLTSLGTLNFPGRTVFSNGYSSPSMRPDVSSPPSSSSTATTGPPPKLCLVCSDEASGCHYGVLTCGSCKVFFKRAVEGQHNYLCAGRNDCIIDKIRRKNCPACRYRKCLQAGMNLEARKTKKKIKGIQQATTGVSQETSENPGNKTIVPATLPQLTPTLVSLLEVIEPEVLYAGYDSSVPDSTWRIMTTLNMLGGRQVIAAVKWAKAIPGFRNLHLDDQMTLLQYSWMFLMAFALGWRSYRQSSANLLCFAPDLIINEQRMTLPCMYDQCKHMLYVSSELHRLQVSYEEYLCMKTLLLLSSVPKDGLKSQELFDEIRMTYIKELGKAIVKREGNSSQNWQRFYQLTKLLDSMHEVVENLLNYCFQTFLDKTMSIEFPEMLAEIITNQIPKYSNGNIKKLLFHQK
The series is described as follows: Antagonist activity at glucocorticoid receptor (unknown origin).

Series [7] concerns the target T2, Mineralocorticoid receptor (Homo sapiens, UniProt P08235).
T2 sequence (P08235 whole entry): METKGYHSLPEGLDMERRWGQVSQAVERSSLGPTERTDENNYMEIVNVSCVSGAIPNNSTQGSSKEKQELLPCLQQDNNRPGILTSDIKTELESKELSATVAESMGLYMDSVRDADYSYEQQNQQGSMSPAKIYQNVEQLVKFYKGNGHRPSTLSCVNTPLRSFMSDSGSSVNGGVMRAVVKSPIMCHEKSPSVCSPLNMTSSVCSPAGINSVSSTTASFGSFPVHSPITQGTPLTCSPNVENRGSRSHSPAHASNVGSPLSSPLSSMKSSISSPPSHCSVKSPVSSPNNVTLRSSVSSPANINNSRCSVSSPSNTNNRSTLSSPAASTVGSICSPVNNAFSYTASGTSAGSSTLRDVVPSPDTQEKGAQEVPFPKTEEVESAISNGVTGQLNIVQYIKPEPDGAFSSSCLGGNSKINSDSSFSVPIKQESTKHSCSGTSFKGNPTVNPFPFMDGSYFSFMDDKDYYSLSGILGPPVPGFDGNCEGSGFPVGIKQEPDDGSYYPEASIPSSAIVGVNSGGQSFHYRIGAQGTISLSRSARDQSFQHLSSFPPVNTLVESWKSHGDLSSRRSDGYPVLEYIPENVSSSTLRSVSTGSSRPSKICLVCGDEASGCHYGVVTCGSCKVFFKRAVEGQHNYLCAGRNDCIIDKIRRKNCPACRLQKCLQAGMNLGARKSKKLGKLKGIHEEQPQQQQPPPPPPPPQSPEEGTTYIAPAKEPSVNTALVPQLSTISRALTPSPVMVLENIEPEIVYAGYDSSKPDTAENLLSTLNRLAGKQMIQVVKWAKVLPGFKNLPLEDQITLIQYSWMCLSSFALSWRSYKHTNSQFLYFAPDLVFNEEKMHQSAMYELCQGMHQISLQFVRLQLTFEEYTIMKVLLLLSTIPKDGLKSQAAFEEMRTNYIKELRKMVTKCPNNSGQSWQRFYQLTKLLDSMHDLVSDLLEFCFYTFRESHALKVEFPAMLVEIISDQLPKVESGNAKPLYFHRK
The series is described as follows: Antagonist activity at mineralocorticoid receptor (unknown origin).

Series [8] concerns the target Phosphodiesterase 4 (Homo sapiens, UniProt P27815+Q08499+Q07343+Q08493). The series is described as follows: Inhibition of PDE4 (unknown origin). In kind it is protein assay.
The nature of series [9]: Volume of distribution at steady state in rat at 1 mg/kg, iv. Type of series: ADME, organism-based. To be noted: in vivo, read-out: Vdss. The method in brief:
(§2)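 Single-dose PK study. The iv dose was given in 10% hydroxypropyl-β-cyclodextrin and the oral dose in 0.5% methylcellulose/1% Tween80. Mouse and rat received 1 mg/kg iv and 5 mg/kg po. Dog received 0.5 mg/kg iv and 4 mg/kg po. CL, Vss, t1/2, AUC, Cmax, tmax and F were derived.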

The nature of series [10]: Volume of distribution at steady state in dog at 0.5 mg/kg, iv. Type of series: ADME, organism-based, Canis lupus familiaris. To be noted: in vivo, read-out: Vdss. Summed up: as §2
The nature of series [11]: AUC in rat at 1 mg/kg, iv. Type of series: ADME, organism-based. Set-up: dose 1 mg/kg. To be noted: in vivo.
A short description of series [12]: Oral bioavailability in mouse at 5 mg/kg. In kind it is ADME, organism-based. To be noted: in vivo. Summed up:
as §2

Series [13] in a line: Toxicity in female mouse during 4-week repeated once daily oral-dose toxicity study. To be noted: in vivo, time 4 weeks. The method in brief:
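Mice of both sexes were dosed orally once daily for 4 weeks at 40, 100, 250 and 625 mg/kg. Toxicity was assessed and the NOAEL determined.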

The term inhibition in vivo denotes how much of the control response was suppressed. As a reminder, the IC50 is the point on the concentration scale where inhibition reaches its midpoint. Broadly, the EC50 is the concentration at which the effect is half-maximal. By AUC is commonly meant the area under the concentration-time curve, a measure of exposure. A low value points to less exposure. As a reminder, the bioavailability is dose-corrected exposure relative to a reference, in per cent. A low value points to poor availability. The term NOAEL denotes the highest dose or exposure tested at which no adverse effect was seen.

Cytochrome P450 3A4, sequence (P08684 whole entry): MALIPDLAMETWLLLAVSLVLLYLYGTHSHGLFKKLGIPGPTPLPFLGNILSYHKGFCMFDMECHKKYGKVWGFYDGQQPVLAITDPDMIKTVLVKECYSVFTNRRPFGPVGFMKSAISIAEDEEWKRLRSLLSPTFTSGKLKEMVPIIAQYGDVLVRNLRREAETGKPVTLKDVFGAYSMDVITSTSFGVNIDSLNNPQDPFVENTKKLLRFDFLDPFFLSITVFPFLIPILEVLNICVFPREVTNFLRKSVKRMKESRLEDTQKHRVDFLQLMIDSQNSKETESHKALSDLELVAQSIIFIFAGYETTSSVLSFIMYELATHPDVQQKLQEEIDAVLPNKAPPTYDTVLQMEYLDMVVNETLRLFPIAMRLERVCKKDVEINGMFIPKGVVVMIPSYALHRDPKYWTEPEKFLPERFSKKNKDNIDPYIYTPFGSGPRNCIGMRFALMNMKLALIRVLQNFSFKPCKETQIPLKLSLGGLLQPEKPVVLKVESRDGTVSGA

Regarding `C[C@@H]1CN(c2ccc(S(C)(=O)=O)cc2F)CCN1c1nccc(C(=O)NC2C3CC4CC2CC(O)(C4)C3)n1` (stereo partly drawn), the inhibition in vivo at 10 mg/kg in series [1] is 93%; in [4] it was 86%. Further, the inhibition in vivo at 30 mg/kg in [2] was 91%. Besides, in [3], the Ratio is recorded as above 50. The figures for the IC50 in series [5] and in series [8] were above 10 µM and 5.2 µM, respectively. Besides, the EC50 in series [6] and in series [7] was above 5 µM in each case. The Vd in series [9] amounted to 2.1 L/kg; in series [10], 2.4 L/kg. The compound also registered an AUC in [11] of 1120 ng·h/mL. This compound also showed a bioavailability in series [12] of 96%. The compound also came in with a no-observed-adverse-effect level (NOAEL) at 672 h in [13] of 625 mg/kg.

Source of the values: ChEMBL document CHEMBL4680093 (J Med Chem, 2016).
